According to ChEMBL document CHEMBL4014276, “Diphenylurea derivatives for combating methicillin- and vancomycin-resistant Staphylococcus aureus” (Eur J Med Chem, 2017):
Values after ≈ are worked out from the molar mass of the structure shown. Active and inactive are the calls of the source. No cut-off for these calls is given here.

Test system: not listed separately
Assay: Intrinsic clearance in human liver microsomes in presence of NADPH by LC-MS/MS method
Type: ADME, microsome
Details: read-out: CLH

Row | Compound | microsomal CLint
1 | CCCCc1ccc(NC(=O)Nc2ccc(/C(C)=N/NC(=N)N)cc2)cc1 | 190 µL/min/mg
2 | C/C(=N\NC(=N)N)c1ccc(NC(=O)Nc2ccc(C(C)(C)C)cc2)cc1 | 20 µL/min/mg
3 | CCCCOc1ccc(NC(=O)Nc2ccc(/C(C)=N/NC(=N)N)cc2)cc1 | 51 µL/min/mg

Test system: Staphylococcus aureus
Assay: Antibacterial activity against methicillin-resistant Staphylococcus aureus USA300 NRS384 clinical isolate preincubated followed by bacterial subculturing for 2 weeks
Type: functional
Details: not given

Row | Compound | Activity
4 | C/C(=N\NC(=N)N)c1ccc(NC(=O)Nc2ccc(C(C)(C)C)cc2)cc1 | Active
5 | CCCCOc1ccc(NC(=O)Nc2ccc(/C(C)=N/NC(=N)N)cc2)cc1 | Active

Test system: Staphylococcus aureus
Assay: Antibacterial activity against methicillin-resistant Staphylococcus aureus USA400 NRS123 clinical isolate after 20 hrs by broth microdilution method
Type: functional
Details: USA400 NRS123, 20 h
How it was run: (§1)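 CLSI broth microdilution in cation-adjusted Mueller Hinton broth; compounds serially diluted, triplicate samples; 37 °C, 20 h. MIC read visually as lowest concentration with no visible growth; mean of triplicate determinations reported.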

Row | Compound | MIC
6 | CCCCc1ccc(NC(=O)Nc2ccc(/C(C)=N/NC(=N)N)cc2)cc1 | 8 µg/mL (≈ 21.8 µM)
7 | CCCCOc1ccc(NC(=O)Nc2ccc(/C(C)=N/NC(=N)N)cc2)cc1 | 8 µg/mL (≈ 20.9 µM)

Test system: Staphylococcus aureus
Assay: Antibacterial activity against methicillin-resistant Staphylococcus aureus USA300 NRS384 clinical isolate after 20 hrs by broth microdilution method
Type: functional
Details: USA300 NRS384, 20 h
How it was run: as §1

Row | Compound | MIC
8 | CCCCOc1ccc(NC(=O)Nc2ccc(/C(C)=N/NC(=N)N)cc2)cc1 | 16 µg/mL (≈ 41.8 µM)

Test system: Staphylococcus aureus
Assay: Bactericidal activity against vancomycin-resistant Staphylococcus aureus VRSA4 after 18 hrs by broth microdilution method
Type: functional
Details: VRSA4, 18 h
How it was run: (§2)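 From MIC wells without visible growth, 5 uL spotted onto Tryptic soy agar, incubated 37 °C for at least 18 h; MBC taken as lowest concentration giving 99.9% growth inhibition.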

Row | Compound | MBC
9 | CCCCOc1ccc(NC(=O)Nc2ccc(/C(C)=N/NC(=N)N)cc2)cc1 | 16 µg/mL (≈ 41.8 µM)

Test system: Staphylococcus aureus
Assay: Bactericidal activity against Staphylococcus aureus RN4220 NRS107 clinical isolate after 18 hrs by broth microdilution method
Type: functional
Details: RN4220 NRS107, 18 h
How it was run: as §2

Row | Compound | MBC
10 | CCCCOc1ccc(NC(=O)Nc2ccc(/C(C)=N/NC(=N)N)cc2)cc1 | > 64 µg/mL

Test system: Staphylococcus aureus
Assay: Bactericidal activity against methicillin-resistant Staphylococcus aureus USA100 NRS382 clinical isolate after 18 hrs by broth microdilution method
Type: functional
Details: USA100 NRS382, 18 h
How it was run: as §2

Row | Compound | MBC
11 | C/C(=N\NC(=N)N)c1ccc(NC(=O)Nc2ccc(C(C)(C)C)cc2)cc1 | 128 µg/mL (≈ 349 µM)
12 | CCCCOc1ccc(NC(=O)Nc2ccc(/C(C)=N/NC(=N)N)cc2)cc1 | 16 µg/mL (≈ 41.8 µM)

Test system: Staphylococcus aureus
Assay: Bactericidal activity against vancomycin-resistant Staphylococcus aureus VRSA10 after 18 hrs by broth microdilution method
Type: functional
Details: VRSA10, 18 h
How it was run: as §2

Row | Compound | MBC
13 | CCCCOc1ccc(NC(=O)Nc2ccc(/C(C)=N/NC(=N)N)cc2)cc1 | 32 µg/mL (≈ 83.7 µM)

Test system: Staphylococcus aureus
Assay: Antibacterial activity against methicillin-resistant Staphylococcus aureus USA200 NRS383 clinical isolate after 20 hrs by broth microdilution method
Type: functional
Details: USA200 NRS383, 20 h
How it was run: as §1

Row | Compound | MIC
14 | CCCCOc1ccc(NC(=O)Nc2ccc(/C(C)=N/NC(=N)N)cc2)cc1 | 16 µg/mL (≈ 41.8 µM)

Test system: Staphylococcus aureus
Assay: Antibacterial activity against methicillin-resistant Staphylococcus aureus USA100 NRS382 clinical isolate preincubated followed by bacterial subculturing for 2 weeks
Type: functional
Details: not given

Row | Compound | Activity
15 | C/C(=N\NC(=N)N)c1ccc(NC(=O)Nc2ccc(C(C)(C)C)cc2)cc1 | Active
16 | CCCCOc1ccc(NC(=O)Nc2ccc(/C(C)=N/NC(=N)N)cc2)cc1 | Active

Test system: Staphylococcus aureus
Assay: Antibacterial activity against vancomycin-resistant Staphylococcus aureus VRSA4 after 20 hrs by broth microdilution method
Type: functional
Details: VRSA4, 20 h
How it was run: as §1

Row | Compound | MIC
17 | CCCCOc1ccc(NC(=O)Nc2ccc(/C(C)=N/NC(=N)N)cc2)cc1 | 16 µg/mL (≈ 41.8 µM)

Test system: not listed separately
Assay: Half life in human liver microsomes in presence of NADPH by LC-MS/MS method
Type: ADME, microsome
Details: not given

Row | Compound | half-life
18 | CCCCc1ccc(NC(=O)Nc2ccc(/C(C)=N/NC(=N)N)cc2)cc1 | 13 min
19 | C/C(=N\NC(=N)N)c1ccc(NC(=O)Nc2ccc(C(C)(C)C)cc2)cc1 | 174 min
20 | CCCCOc1ccc(NC(=O)Nc2ccc(/C(C)=N/NC(=N)N)cc2)cc1 | 65.5 min

Test system: Staphylococcus aureus
Assay: Antibacterial activity against Staphylococcus aureus RN4220 NRS107 clinical isolate after 20 hrs by broth microdilution method
Type: functional
Details: RN4220 NRS107, 20 h
How it was run: as §1

Row | Compound | MIC
21 | CCCCOc1ccc(NC(=O)Nc2ccc(/C(C)=N/NC(=N)N)cc2)cc1 | 16 µg/mL (≈ 41.8 µM)

Test system: Staphylococcus aureus
Assay: Antibacterial activity against methicillin-resistant Staphylococcus aureus USA100 NRS382 clinical isolate after 20 hrs by broth microdilution method
Type: functional
Details: USA100 NRS382, 20 h
How it was run: as §1

Row | Compound | MIC
22 | C/C(=N\NC(=N)N)c1ccc(NC(=O)Nc2ccc(C(C)(C)C)cc2)cc1 | 64 µg/mL (≈ 175 µM)
23 | CCCCOc1ccc(NC(=O)Nc2ccc(/C(C)=N/NC(=N)N)cc2)cc1 | 16 µg/mL (≈ 41.8 µM)

Test system: Staphylococcus aureus
Assay: Bactericidal activity against methicillin-resistant Staphylococcus aureus USA200 NRS383 clinical isolate after 18 hrs by broth microdilution method
Type: functional
Details: USA200 NRS383, 18 h
How it was run: as §2

Row | Compound | MBC
24 | CCCCOc1ccc(NC(=O)Nc2ccc(/C(C)=N/NC(=N)N)cc2)cc1 | 32 µg/mL (≈ 83.7 µM)

Test system: Staphylococcus aureus
Assay: Antibacterial activity against methicillin-resistant Staphylococcus aureus USA200 NRS383 clinical isolate preincubated followed by bacterial subculturing for 2 weeks
Type: functional
Details: not given

Row | Compound | Activity
25 | C/C(=N\NC(=N)N)c1ccc(NC(=O)Nc2ccc(C(C)(C)C)cc2)cc1 | Active
26 | CCCCOc1ccc(NC(=O)Nc2ccc(/C(C)=N/NC(=N)N)cc2)cc1 | Active

Test system: Staphylococcus aureus
Assay: Bactericidal activity against methicillin-resistant Staphylococcus aureus USA300 NRS384 clinical isolate after 18 hrs by broth microdilution method
Type: functional
Details: USA300 NRS384, 18 h
How it was run: as §2

Row | Compound | MBC
27 | CCCCOc1ccc(NC(=O)Nc2ccc(/C(C)=N/NC(=N)N)cc2)cc1 | 16 µg/mL (≈ 41.8 µM)

Test system: Staphylococcus aureus
Assay: Antibacterial activity against methicillin-resistant Staphylococcus aureus USA400 NRS123 clinical isolate preincubated followed by bacterial subculturing for 2 weeks
Type: functional
Details: not given

Row | Compound | Activity
28 | C/C(=N\NC(=N)N)c1ccc(NC(=O)Nc2ccc(C(C)(C)C)cc2)cc1 | Active
29 | CCCCOc1ccc(NC(=O)Nc2ccc(/C(C)=N/NC(=N)N)cc2)cc1 | Active

Test system: Staphylococcus aureus
Assay: Bactericidal activity against methicillin-resistant Staphylococcus aureus USA400 NRS123 clinical isolate after 18 hrs by broth microdilution method
Type: functional
Details: USA400 NRS123, 18 h
How it was run: as §2

Row | Compound | MBC
30 | CCCCOc1ccc(NC(=O)Nc2ccc(/C(C)=N/NC(=N)N)cc2)cc1 | 32 µg/mL (≈ 83.7 µM)

Test system: Staphylococcus aureus
Assay: Antibacterial activity against vancomycin-resistant Staphylococcus aureus VRSA10 after 20 hrs by broth microdilution method
Type: functional
Details: VRSA10, 20 h
How it was run: as §1

Row | Compound | MIC
31 | CCCCOc1ccc(NC(=O)Nc2ccc(/C(C)=N/NC(=N)N)cc2)cc1 | 16 µg/mL (≈ 41.8 µM)
